Experimental data: the array DNA melting data of Ke et al. (doi:10.1101/2024.01.08.574731)

Experiments:
[1] = folding enthalpy; higher = less favourable; fluorescence melt of hairpins on a sequencing array, two-state fit; conditions: sodium 0.088 M
Summary of the method: (§1)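 Cy3 fluorescence of library hairpins on a sequenced MiSeq flow cell, with annealed Cy3 and quencher oligos, was imaged in 50 mM Na-HEPES pH 8.0, 25 mM NaCl in 2.5 °C steps up to 60 °C. Signals were normalised to pre-quench Cy3 and to control variants. Melting temperature and folding enthalpy came from bootstrapped two-state fits, inverse-variance combined over four replicates. Fitted temperatures were raised by 9.35 °C to match UV melts.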

[2] = melting temperature; fluorescence melt of hairpins on a sequencing array, two-state fit, raised by 9.35 °C to match UV melts; conditions: sodium 0.088 M
Summary of the method: as §1

| Sequence | folding enthalpy [1] [kcal/mol] | Tm [2] [°C] |
| --- | --- | --- |
| GCAATGGGAAACCATCAC (..((((....))))..) | -10.7 | 22.8 |
| GAGACAGGAAACTGTTTC ((.((((....)))).)) | -29.1 | 37.9 |
| GATCGACGCTTCGATC ((((((....)))))) | -40.6 | 53.3 |
| GACTATGGAAACGTAGTC (((((.(....).))))) | -32.4 | 42 |
| GGCATGCGAAAGCAAGCC (((.(((....))).))) | -27.8 | 65.4 |
| GATCCCAAGAGGGATC ((((((....)))))) | -33.9 | 60.8 |
| GTAGACGAAAGTCCTTAC ((((((....)))..))) | -12.1 | 30.7 |
| GACCTCCGAAAGGACGTC (((.(((....))).))) | -27.3 | 42 |
| GATCCTATCCAGGATC ((((((....)))))) | -33.8 | 53 |
| GCGCGGCGAAAGCCTCGC (((.(((....))).))) | -26.2 | 66.7 |
| GATGCCGAAAGGCAATC ((((((....))).))) | -13.8 | 53 |
| GGGACCGGAAACGACCCC (((..((....))..))) | -25.2 | 35.5 |
| GAATACGGAAACGTATCC (.(((((....))))).) | -15.8 | 35.1 |
| GCTGACGAAAGTCCGAGC ((((((....)))..))) | -17.6 | 37.6 |
| GAAGCAGGAAACTGTTTC (((.(((....))).))) | -26.7 | 38.8 |
| GATCTGCCGACAGATC ((((((....)))))) | -29.7 | 50.1 |
| GTGCTCGAAAGAGCTCAC ((((((....)))..))) | -10.8 | 42.8 |
| GTCGGCGCGAAAGCGGAC (((..(((....)))))) | -13.8 | 45.6 |
| GATCTCTTCGGAGATC ((((((....)))))) | -42.6 | 54.5 |

| Sequence | folding enthalpy [1] [kcal/mol] | Tm [2] [°C] |
| --- | --- | --- |
| GCTTCGCGAAAGCGATGC ((.((((....)))).)) | -17.4 | 65.7 |
| GACGGTGGAAACACCGCC (.(((((....))))).) | -12.7 | 50.4 |
| GGTAGAGGAAACTCCACC (((.(((....))).))) | -28.2 | 31.6 |
| GCAGAGCGAAAGCTTCGC ((..(((....)))..)) | -17.2 | 44.8 |
| ACAACGAAAGTTGT (((((....))))) | -21.6 | 53.6 |
| GTATGCGGAAACACATAC (((((.(....).))))) | -32.8 | 39.8 |
| GATCTCGTATGAGATC ((((((....)))))) | -46.5 | 59.2 |
| GTAACAGAAATGTTAC ((((((....)))))) | -32.8 | 45.7 |
| GCTTAGCGAAAGCCAAGC ((((.((....)).)))) | -22.1 | 53.5 |
| GCGACCACTCGC ((((....)))) | -25.4 | 47 |
| GATCAGCGTACTGATC ((((((....)))))) | -30.2 | 51.6 |
| GCGCATACGAAAGTACGC (((..(((....)))))) | -22.7 | 44.9 |
| GGGTTCGAAAGAAGGCCC ((((((....)))..))) | -20.7 | 35.6 |
| GTACACGGAAACACGTAC ((((..(....)..)))) | -15.4 | 29.1 |
| GTCGAGTCGAAAGACGAC (((..(((....)))))) | -10.7 | 47 |
| GTTGAGCGAAAGCTTAAC (((.(((....))).))) | -26.4 | 52.4 |
| GCTGATGGAAACGTTAGC (((.(.(....).).))) | -11.2 | 27.8 |
| GTCGGTGGAAACACCGGC (.(((((....))))).) | -23.8 | 63.2 |
| GCAATGCGAAAGCTTTGC ((((.((....)).)))) | -39.1 | 63 |
